Results from ChEMBL document CHEMBL4706614, “Design, synthesis and biological evaluation of novel naphthoquinone-4-aminobenzensulfonamide/carboxamide derivatives as proteasome inhibitors” (Eur J Med Chem, 2021).
Calls of active or inactive are those of the source. No cut-off for these calls is given here. Residues, ends and D or L forms follow the SMILES beside them. *: point of attachment. Cbz = O=C(OCc1ccccc1)*

How the values were obtained:
[1] = target: T1, Proteasome component C5 (Homo sapiens) (UniProt P20618); test: Inhibition of caspase-like activity 20S proteasome beta subunit 1 of human MCF7 cells using fluorogenic substrate Z-LLE-AMC at 10 uM after 1 hr by fluorescence analysis relative to control; type: cell-based
T1 sequence (whole entry): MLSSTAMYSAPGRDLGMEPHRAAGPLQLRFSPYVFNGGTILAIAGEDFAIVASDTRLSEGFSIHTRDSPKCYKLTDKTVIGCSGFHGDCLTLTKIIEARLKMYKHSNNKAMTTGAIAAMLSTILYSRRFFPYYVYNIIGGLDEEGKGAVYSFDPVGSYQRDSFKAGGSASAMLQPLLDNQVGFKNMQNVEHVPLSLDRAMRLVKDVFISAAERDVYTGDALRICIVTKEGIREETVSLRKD
Summary of the method: (§1)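 Screen at 10 µM: MCF-7 lysates (sucrose/HEPES/MgCl2/EDTA buffer, 1 mM DTT) preincubated 10 min in 225 mM Tris pH 7.8, 7.5 mM MgOAc, 7.5 mM MgCl2, 45 mM KCl, 1 mM DTT; compound 1 h at 37 °C, then substrate 1 h at 37 °C; AMC release ex 360/em 460 nm versus DMSO; MG-132 positive control.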

MCF7 [2] = test: Antiproliferative activity against human MCF7 cells assessed as cell viability after 48 hrs MTT assay; type: functional, cell-based; details: MCF7, 48 h
Summary of the method: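 MTT:medium (1:9) added 4 h at 37°C, formazan dissolved in DMSO, absorbance 570 nm. DMSO solvent control; triplicate; IC50 = concentration inhibiting 50% of viability.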

[3] = target: Proteasome Macropain subunit (Homo sapiens) (UniProt P49721); test: Inhibition of trypsin-like activity 20S proteasome beta subunit 2 of human MCF7 cells using fluorogenic substrate Boc-LRR-AMC at 10 uM after 1 hr by fluorescence analysis relative to control; type: cell-based; summary of the method: as §1
[4] = target: T2, Proteasome Macropain subunit MB1 (Homo sapiens) (UniProt P28074); test: Inhibition of chymotrypsin-like activity 20S proteasome beta subunit 5 of human MCF7 cells using fluorogenic substrate Suc-LLVY-AMC at 10 uM after 1 hr by fluorescence analysis relative to control; type: cell-based; summary of the method: as §1
T2 sequence (whole entry): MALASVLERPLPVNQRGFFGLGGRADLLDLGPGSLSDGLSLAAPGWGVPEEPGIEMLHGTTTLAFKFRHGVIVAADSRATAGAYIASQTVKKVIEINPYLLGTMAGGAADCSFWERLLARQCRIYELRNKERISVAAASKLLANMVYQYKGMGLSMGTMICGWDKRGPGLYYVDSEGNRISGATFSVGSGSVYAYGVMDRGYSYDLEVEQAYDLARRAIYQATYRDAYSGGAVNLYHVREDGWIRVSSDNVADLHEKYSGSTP

[5] = target: T3, Proteasome Macropain subunit MB1 (Homo sapiens, UniProt P28074); test: Inhibition of chymotrypsin-like activity 20S proteasome beta subunit 5 of human MCF7 cells using fluorogenic substrate Suc-LLVY-AMC after 1 hr by fluorescence analysis; type: cell-based
T3 sequence (P28074 whole entry): T2 sequence (whole entry)
Summary of the method: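 For IC50, intact MCF-7 cells treated 12 h with compounds, then lysed (sucrose/HEPES/MgCl2/EDTA, 1 mM DTT); extracts in Tris pH 7.8/MgOAc/MgCl2/KCl/DTT mix with substrate 1 h at 37 °C; AMC fluorescence ex 360/em 460 nm, normalized to BCA total protein; DMSO solvent and MG-132 positive controls.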

MCF7 [6] = test: Effect on 20S proteasome beta subunit 5 expression in human MCF7 cells at IC50 after 12 hrs by Western blot analysis; type: functional, cell-based
MCF7 [7] = test: Increase in K48-linked polyubiquitinated protein expression in human MCF7 cells at IC50 after 12 hrs by Western blot analysis; type: functional, cell-based

Chain of Proteasome Macropain subunit (Homo sapiens) (P49721 whole entry): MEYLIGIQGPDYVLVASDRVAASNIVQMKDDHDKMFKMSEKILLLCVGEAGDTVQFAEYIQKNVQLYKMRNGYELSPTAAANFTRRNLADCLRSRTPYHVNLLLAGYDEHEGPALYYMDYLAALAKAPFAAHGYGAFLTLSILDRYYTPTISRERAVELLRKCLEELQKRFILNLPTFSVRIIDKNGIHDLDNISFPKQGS

Compound | inhibition [1] | IC50 (MCF7 [2]) [µM] | inhibition [3] | inhibition [4] [%] | IC50 [5] [µM] | Activity (MCF7 [6]) | Activity (MCF7 [7])
O=C1C(Cl)=C(Nc2ccc(S(=O)(=O)Nc3ccccc3Cl)cc2)C(=O)c2ccccc21 | 1.21% | 2.56 | 6.29% | 3.25 |  |  | 
Cc1cccc(NC(=O)c2ccc(NC3=C(Cl)C(=O)c4ccccc4C3=O)cc2)c1 | 15.1% | 14.4 | 3.39% | 14.6 |  |  | 
COc1cc(NS(=O)(=O)c2ccc(NC3=C(Cl)C(=O)c4ccccc4C3=O)cc2)cc(OC)c1 | 12% | 2.2 | 22.7% | 20 |  |  | 
CC(C)C[C@@H](C=O)NC(=O)[C@H](CC(C)C)NC(=O)[C@H](CC(C)C)NC(=O)OCc1ccccc1 (Cbz-Leu-Leu-Leu-aldehyde) | 18.4% |  | 51.4% | 38.2 |  |  | 
O=C1C(Cl)=C(Nc2ccc(S(=O)(=O)Nc3cccnc3Cl)cc2)C(=O)c2ccccc21 | 11.2% | 4.65 | 22.1% | 22.4 |  |  | 
CC(C)c1ccccc1NC(=O)c1ccc(NC2=C(Cl)C(=O)c3ccccc3C2=O)cc1 | 9.94% | 2.61 | inactive | 17.2 |  |  | 
O=C1C(Cl)=C(Nc2ccc(S(=O)(=O)Nc3ccccc3[N+](=O)[O-])cc2)C(=O)c2ccccc21 | 14.2% | 3.99 | 21.3% | 17.3 |  |  | 
Cc1ccnc(NS(=O)(=O)c2ccc(NC3=C(Cl)C(=O)c4ccccc4C3=O)cc2)c1 | 3.35% | 2.11 | 7.26% | 11.7 |  |  | 
O=C1C(Cl)=C(Nc2ccc(S(=O)(=O)Nc3ccc(Br)cc3)cc2)C(=O)c2ccccc21 | 10% | 3.37 | 23.8% | 22.2 |  |  | 
Cc1csc(NS(=O)(=O)c2ccc(NC3=C(Cl)C(=O)c4ccccc4C3=O)cc2)n1 | 15.4% | 4.23 | 21% | 24.8 |  |  | 
COc1cccc2c1C(=O)c1c(O)c3c(c(O)c1C2=O)C[C@@](O)(C(=O)CO)C[C@@H]3O[C@H]1C[C@H](N)[C@H](O)[C@H](C)O1 [DOXORUBICIN] |  | 0.93 |  |  |  |  | 
O=C(Nc1ccc(Cl)cc1)c1ccc(NC2=C(Cl)C(=O)c3ccccc3C2=O)cc1 | inactive | 4.52 | 1.55% | 15.8 |  |  | 
O=C1C(Cl)=C(Nc2ccc(S(=O)(=O)Nc3cccc4ccccc34)cc2)C(=O)c2ccccc21 | 15.4% | 3.32 | 21.2% | 18.4 |  |  | 
CC(C)c1ccccc1NS(=O)(=O)c1ccc(NC2=C(Cl)C(=O)c3ccccc3C2=O)cc1 | 11.5% | 5.38 | 17.1% | 20 |  |  | 
O=C1C(Cl)=C(Nc2ccc(S(=O)(=O)Nc3cccc([N+](=O)[O-])c3)cc2)C(=O)c2ccccc21 | 7.44% | 2.17 | 19.4% | 23.5 |  |  | 
O=C(Nc1nccs1)c1ccc(NC2=C(Cl)C(=O)c3ccccc3C2=O)cc1 | 3.59% | 3.84 | inactive | 19.6 |  |  | 
Cc1cccnc1NS(=O)(=O)c1ccc(NC2=C(Cl)C(=O)c3ccccc3C2=O)cc1 | 9.01% | 1.91 | 13% | 14.8 |  |  | 
O=C1C(Cl)=C(Nc2ccc(S(=O)(=O)Nc3ccc(Cl)cn3)cc2)C(=O)c2ccccc21 | 28.9% | 4.43 | 35% | 42.3 | 9.9 | inactive | Active
O=C1C(Cl)=C(Nc2ccc(S(=O)(=O)Nc3ccccn3)cc2)C(=O)c2ccccc21 | 18.8% | 1.96 | 29.6% | 36.8 | 12.5 | inactive | Active
O=C(Nc1ccc(Cl)cn1)c1ccc(NC2=C(Cl)C(=O)c3ccccc3C2=O)cc1 | 8.55% | 6.19 | inactive | 19.4 |  |  | 
Cc1cccnc1NC(=O)c1ccc(NC2=C(Cl)C(=O)c3ccccc3C2=O)cc1 | 9.52% | 4.32 | inactive | 11.4 |  |  | 

The remaining compounds from weak to strong by IC50 (MCF7 [2]), led by results:

inhibition [1] | IC50 (MCF7 [2]) [µM] | inhibition [3] | inhibition [4] [%] | IC50 [5] [µM] | Compound | Activity (MCF7 [6]) | Activity (MCF7 [7])
7.87% | 20.8 | 2.43% | 8.96 |  | O=C(Nc1ccncc1)c1ccc(NC2=C(Cl)C(=O)c3ccccc3C2=O)cc1 |  | 
11.7% | 16.6 | 27.6% | 21.6 |  | O=C(Nc1cccc(Cl)c1)c1ccc(NC2=C(Cl)C(=O)c3ccccc3C2=O)cc1 |  | 
22.8% | 16.1 | 30.5% | 35.3 | 33.1 | O=C(Nc1ccc([N+](=O)[O-])cc1)c1ccc(NC2=C(Cl)C(=O)c3ccccc3C2=O)cc1 |  | 
10.7% | 15.4 | 3.19% | 4.03 |  | O=C(Nc1ccccc1)c1ccc(NC2=C(Cl)C(=O)c3ccccc3C2=O)cc1 |  | 
8.36% | 10.2 | 6.55% | 18.9 |  | Cc1cc(NC(=O)c2ccc(NC3=C(Cl)C(=O)c4ccccc4C3=O)cc2)no1 |  | 
1.2% | 6.04 | inactive | 16.3 |  | O=C(Nc1cccnc1)c1ccc(NC2=C(Cl)C(=O)c3ccccc3C2=O)cc1 |  | 
16.7% | 4.8 | 4.41% | 16.9 |  | O=C(Nc1cccc2ccccc12)c1ccc(NC2=C(Cl)C(=O)c3ccccc3C2=O)cc1 |  | 
7.42% | 4.16 | inactive | 22 |  | Cc1ccc(NC(=O)c2ccc(NC3=C(Cl)C(=O)c4ccccc4C3=O)cc2)nc1 |  | 
14.1% | 2.84 | 22.7% | 26 |  | O=C1C(Cl)=C(Nc2ccc(S(=O)(=O)Nc3ccc([N+](=O)[O-])cc3)cc2)C(=O)c2ccccc21 |  | 
7.76% | 2.44 | 7.11% | 22.3 |  | Cc1csc(NC(=O)c2ccc(NC3=C(Cl)C(=O)c4ccccc4C3=O)cc2)n1 |  | 
13.9% | 2.43 | 21.1% | 17.4 |  | CCc1ccccc1NS(=O)(=O)c1ccc(NC2=C(Cl)C(=O)c3ccccc3C2=O)cc1 |  | 
14.2% | 2.1 | 24.5% | 28.8 |  | O=C1C(Cl)=C(Nc2ccc(S(=O)(=O)Nc3cccc(Cl)c3)cc2)C(=O)c2ccccc21 |  | 
16.2% | 1.84 | 2.76% | 10.8 |  | O=C1C(Cl)=C(Nc2ccc(S(=O)(=O)N3CCOCC3)cc2)C(=O)c2ccccc21 |  | 
inactive | 1.79 | 11.6% | 10.1 |  | Cc1ccc(NS(=O)(=O)c2ccc(NC3=C(Cl)C(=O)c4ccccc4C3=O)cc2)nc1 |  | 
8.37% | 1.72 | inactive | 16.6 |  | Cc1ccnc(NC(=O)c2ccc(NC3=C(Cl)C(=O)c4ccccc4C3=O)cc2)c1 |  | 
